Assay outcomes: PubChem BioAssay, Sanford-Burnham Center for Chemical Genomics
This is a sample that favours compounds with a hit; in the whole collection about 2.3% have one here.
DNMT1 inh – DNMT1 (human) enzyme inhibition | inhibition (reported as % activation of signal), % at 10 µM | DNMT1 molecular beacon, Hinp1I cleavage, fluorescence | P26358 | actives 0.83% (n = 360,000); in the data active = inhibition above about 50%
Target sequence (P26358 504-1616 limits assumed): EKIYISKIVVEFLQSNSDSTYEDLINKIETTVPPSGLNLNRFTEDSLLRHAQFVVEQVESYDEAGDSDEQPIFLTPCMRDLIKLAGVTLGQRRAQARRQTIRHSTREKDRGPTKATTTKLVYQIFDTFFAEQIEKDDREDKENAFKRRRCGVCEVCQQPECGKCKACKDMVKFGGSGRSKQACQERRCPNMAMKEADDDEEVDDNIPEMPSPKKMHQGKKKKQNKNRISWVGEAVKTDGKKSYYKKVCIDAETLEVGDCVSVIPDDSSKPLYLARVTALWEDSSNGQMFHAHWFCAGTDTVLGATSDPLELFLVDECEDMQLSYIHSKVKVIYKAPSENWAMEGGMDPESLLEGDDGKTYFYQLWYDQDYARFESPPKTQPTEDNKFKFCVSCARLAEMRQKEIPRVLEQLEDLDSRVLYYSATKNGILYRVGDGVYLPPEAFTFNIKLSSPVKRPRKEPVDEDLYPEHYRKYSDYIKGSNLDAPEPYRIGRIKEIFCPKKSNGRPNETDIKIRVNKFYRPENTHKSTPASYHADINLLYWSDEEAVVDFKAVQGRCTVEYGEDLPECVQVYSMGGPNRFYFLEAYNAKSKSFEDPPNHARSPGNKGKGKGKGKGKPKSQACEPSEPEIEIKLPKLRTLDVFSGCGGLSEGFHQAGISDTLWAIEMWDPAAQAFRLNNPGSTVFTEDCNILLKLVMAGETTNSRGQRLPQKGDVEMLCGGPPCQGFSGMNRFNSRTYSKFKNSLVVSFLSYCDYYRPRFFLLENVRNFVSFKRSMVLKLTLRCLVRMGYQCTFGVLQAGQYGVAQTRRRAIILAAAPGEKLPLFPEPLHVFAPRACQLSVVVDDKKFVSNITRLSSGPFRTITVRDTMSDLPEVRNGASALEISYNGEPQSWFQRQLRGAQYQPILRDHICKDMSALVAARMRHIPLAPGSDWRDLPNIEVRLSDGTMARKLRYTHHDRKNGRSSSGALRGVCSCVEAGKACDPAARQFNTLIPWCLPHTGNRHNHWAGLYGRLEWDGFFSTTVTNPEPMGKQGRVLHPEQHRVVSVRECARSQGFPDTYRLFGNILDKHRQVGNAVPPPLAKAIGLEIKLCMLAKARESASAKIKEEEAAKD
NadD inh – inhibitors of Staphylococcus aureus NadD | purified NadD enzyme, colorimetric absorbance read-out | inhibition, % at 20 µM | actives 0.78% (n = 360,000) | AID 602399; in the data active = inhibition above about 26%
LMPTP block – LMPTP (human) inhibition. AID 651560. P24666. inhibition, % at 20 µM. actives 0.22% (n = 360,000). recombinant LMPTP-A, OMFP fluorogenic substrate, fluorescence intensity;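 active = compounds that cut the enzyme signal by at least half of the control window in the single-dose screen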
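Buffer or medium: Bis-Tris pH 6.0, DTT, detergent; Assay system: LMPTP-A enzyme; Quantity: 0.625 nM enzyme; Detection: endpoint fluorescence intensity; Times: 50 min dark incubation at room temperature; Controls: substrate-only low control, DMSO enzyme-plus-substrate high control; Doses: single 20 µM dose; Read-out: percent inhibition versus substrate-only and uninhibited controls; Reagent: 400 µM OMFP.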
STEP block – inhibitors of human striatal-enriched phosphatase STEP | P54829 | recombinant STEP, OMFP fluorogenic substrate, fluorescence | actives 0.25% (n = 360,000) | inhibition, % at 20 µM;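 active = inhibition at 20 µM, scaled per plate between control wells, above about 37%, limit read from the data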
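Assay system: isolated STEP enzyme / Timing: 20 min at room temperature, dark / Doses: 20 µM, 1% DMSO / Technique: fluorescence intensity, excitation 480 nm, emission 540 nm / Reagent: fluorogenic phosphatase substrate OMFP at 25 µM final / Measure: percent inhibition scaled to no-enzyme and uninhibited-enzyme controls, plate-pattern corrected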
Scp-1 inhibitor – Scp-1 (human) phosphatase inhibition; inhibition, % at 20 µM; Recombinant Scp1, phosphopeptide, malachite green phosphate absorbance; actives 0.88% (n = 340,000); Q9GZU7;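 active = inhibition above about 50% at 20 µM, limit read from the data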
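System: truncated SCP-1 phosphatase (76-261aa); medium: Tris acetate buffer pH 5.5 with MgCl2 and Tween-20; incubation: 45 min room-temperature reaction, 5 min colour, 30 min stabiliser; compound: single 20 µM dose, 1% DMSO; reagent: Phosphorylated 17-residue peptide substrate; read-out: % inhibition at 20 µM; technique: colorimetric free-phosphate detection, absorbance 630 nm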
SUMO1 PPI mod – alters human SUMO1 binding to SIM partners; SUMO1 binding to a labelled peptide, TR-FRET, 1 h; inhibition, % at 20 µM; actives 0.33% (n = 360,000); in the data active = inhibition above about 37%
DNMT1 inh conf – confirmation of human DNMT1 inhibitors. shares compounds with DNMT1 inh. DNMT1 molecular beacon HinP1I cleavage, fluorescence. inhibition, % at 10 µM. actives 8% (n = 2,300);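 active = average inhibition of at least 30% in the single-concentration confirmation test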
DNMT1 interf – beacon fluorescence artifact counter-screen; activation (fluorescence interference), % at 10 µM; actives 1% (n = 2,300); shares compounds with DNMT1 inh; DNMT1 molecular beacon spectral interference counterscreen, fluorescence 485/520; AID 602387;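 active = activation of at least 30% at 10 µM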;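 also: DNMT1 catalytic domain with a HinP1I cleavage step and a FAM/dabcyl DNA beacon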
Hits are given with their value; – = inactive; · = not tested or not shown.

SMILES	DNMT1 inh	NadD inh	LMPTP block	STEP block	Scp-1 inhibitor	SUMO1 PPI mod	DNMT1 inh conf	DNMT1 interf
COc1ccc2c3c(cccc13)C(=O)CC2	128	–	–	–	–	–	–	37
Cc1ccc(NCc2n[nH]c(=S)n2-c2ccccc2)c(C)c1	–	–	–	–	–	–	·	·
CCc1nc2ccc(C(=O)NCC3CCCCC3)cn2c1N(C)Cc1ccc(OC)cc1	–	–	–	–	·	–	·	·
Cc1cc2c(c(=O)n1Cc1cccnc1)C(Cc1ccccc1)C(C#N)=C(N)O2 (configuration not stated)	56	–	–	–	–	–	–	–
CCC1(C)COC(C)(CC(=O)NNC(=O)Nc2ccccc2)OC1 (configuration not stated)	81	–	–	–	–	–	–	–
Cc1nc2ccccc2nc1N1CCC(C)CC1	–	–	–	–	–	–	·	·
O=S(=O)(Nc1ccc(-c2ccc(N3CCOCC3)nn2)cc1)c1ccc(Cl)c(Cl)c1	83	–	–	–	–	–	–	–
COc1ccc(NS(=O)(=O)c2ccc(OCC(=O)N3CCOCC3)cc2)cc1Cl	–	–	–	–	–	–	·	·
O=C(CCc1nc2ccccc2c(=O)[nH]1)Nc1nnc(SCc2ccccc2F)s1	77	–	–	–	–	–	–	–
Cc1ccc(C)n1/N=C1/NC(=O)CS1	90.3	–	–	–	–	–	–	–
O=C(N/N=C/c1ccncc1)c1cc(-c2ccc(Br)s2)[nH]n1	–	–	–	–	–	–	·	·
Cc1cc(C)c2c(N)c3ccccc3nc2n1	67.0	–	–	–	–	–	–	–
CCc1ccc(/C=N/N2CCN(c3ccccn3)CC2)cc1	74.9	–	–	–	–	–	–	–
Cc1ccc(NC(=O)CSc2nnc(-c3ccco3)c(-c3ccco3)n2)cc1	92	–	–	–	57	–	–	–
CC(C)c1onc(C(=O)NCCc2ccccc2)c1[N+](=O)[O-]	–	–	–	–	–	–	·	·
O=C(NCCc1ccccc1O)c1cc2c(cc1[N+](=O)[O-])OCO2	–	–	–	–	–	–	–	–
COc1ccc(S(=O)(=O)NCc2ccc3c(c2)cc(C)n3C)cc1	59	–	–	–	–	–	–	–
COC(=O)c1cc(S(=O)(=O)Nc2cc(OC)cc(OC)c2)c[nH]1	–	–	–	–	–	–	·	·
Cc1cc(C)c(Nc2ncnc(N)n2)c(C)c1	–	–	–	–	–	–	·	·
O=[N+]([O-])c1ccc(Cl)c(S(=O)(=O)Nc2ccc(-c3ccc(N4CCOCC4)nn3)cc2)c1	–	–	–	–	–	–	·	·
CCCCN(CC)CCNc1c(NC2CCN(C(=O)OCC)CC2)c(=O)c1=O	66	–	–	–	–	–	–	–
Cc1nnc(SCC(=O)c2c[nH]c3ccccc23)n1C1CC1	–	–	–	–	–	–	·	·
C/C(CC(=O)Nc1ccccc1C#N)=N\NC(=O)c1ccncc1	81.9	–	–	–	–	–	–	–
Cc1ccc(CSc2nnc(SCC(=O)N/N=C/C=C/c3ccco3)s2)cc1	52.5	–	–	–	–	–	–	–
N=C1C(c2nc(-c3ccc(Br)cc3)cs2)=C(O)CN1NC(=O)c1ccc([N+](=O)[O-])cc1	56	–	–	–	–	–	–	–
O=C(N/N=C/c1ccc([N+](=O)[O-])o1)c1cc2c(ccc3ccccc32)o1	84.9	–	79.1	95.3	93.7	–	–	–
